Source: ChEMBL document CHEMBL1221275 (Bioorg Med Chem, 2010)

What was measured:
[1] = tested on: Human immunodeficiency virus 1; test: Antiviral activity against HIV1 NL4-3 infected in human MT4 cells assessed as inhibition of viral replication after 4 days by p24 antigen based ELISA assay; type: functional, organism-based; conditions: Human immunodeficiency virus 1, NL4-3, MT4, 96 h
[2] = Therapeutic index, ratio of IC50 for human MT4 cells to EC50 for HIV1 NL4-3; type: cell-based; conditions: read-out: TI
Outline: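 TI was calculated as IC50 (growth inhibition of mock-infected MT-4 cells) divided by EC50 (inhibition of HIV-1 NL4-3 replication in MT-4 cells). Both inputs are averages of at least two separate experiments.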

MT4 = test: Cytotoxicity against human MT4 cells after 4 days; type: cell-based; conditions: MT4, 96 h
Outline: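 Mock-infected MT-4 cells were used. IC50 is the concentration giving 50% inhibition of cell growth. Values are averages of at least two separate experiments.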

EC50 [1] [nM] | Compound | selectivity ratio [2] | IC50 (MT4) [nM]
45 | C=C(C)[C@@H]1CC[C@]2(COC(=O)CCC(=O)OC[C@H]3O[C@@H](n4cc(C)c(=O)[nH]c4=O)C[C@@H]3N=[N+]=[N-])CC[C@]3(C)[C@H](CC[C@@H]4[C@@]5(C)CC[C@H](OC(=O)CC(C)(C)C(=O)O)C(C)(C)[C@@H]5CC[C@]43C)[C@@H]12 | 158 | 7100
60 | C=C(C)[C@@H]1CC[C@]2(COC(=O)CCCC(=O)OC[C@H]3O[C@@H](n4cc(C)c(=O)[nH]c4=O)C[C@@H]3N=[N+]=[N-])CC[C@]3(C)[C@H](CC[C@@H]4[C@@]5(C)CC[C@H](OC(=O)CC(C)(C)C(=O)O)C(C)(C)[C@@H]5CC[C@]43C)[C@@H]12 | 145 | 8700
98 | C=C(C)[C@@H]1CC[C@]2(COC(=O)CC(C)(C)C(=O)OC[C@H]3O[C@@H](n4cc(C)c(=O)[nH]c4=O)C[C@@H]3N=[N+]=[N-])CC[C@]3(C)[C@H](CC[C@@H]4[C@@]5(C)CC[C@H](OC(=O)CC(C)(C)C(=O)O)C(C)(C)[C@@H]5CC[C@]43C)[C@@H]12 | 71 | 7000
40 | C=C(C)[C@@H]1CC[C@]2(COC(=O)C(C)(C)CC(=O)OC[C@H]3O[C@@H](n4cc(C)c(=O)[nH]c4=O)C[C@@H]3N=[N+]=[N-])CC[C@]3(C)[C@H](CC[C@@H]4[C@@]5(C)CC[C@H](OC(=O)CC(C)(C)C(=O)O)C(C)(C)[C@@H]5CC[C@]43C)[C@@H]12 | 135 | 5400
63 | C=C(C)[C@@H]1CC[C@]2(COC(=O)CC(C)(C)CC(=O)OC[C@H]3O[C@@H](n4cc(C)c(=O)[nH]c4=O)C[C@@H]3N=[N+]=[N-])CC[C@]3(C)[C@H](CC[C@@H]4[C@@]5(C)CC[C@H](OC(=O)CC(C)(C)C(=O)O)C(C)(C)[C@@H]5CC[C@]43C)[C@@H]12 | 129 | 8100
180 | C=C(C)[C@@H]1CC[C@]2(COC(=O)CC(C)(C)CC(=O)OC[C@H]3O[C@@H](n4cc(C)c(=O)[nH]c4=O)C[C@@H]3N=[N+]=[N-])CC[C@]3(C)[C@H](CC[C@@H]4[C@@]5(C)CC[C@H](OC(=O)CC(C)(C)CC(=O)O)C(C)(C)[C@@H]5CC[C@]43C)[C@@H]12 | 43 | 7700
87 | Cc1cn([C@H]2C[C@H](N=[N+]=[N-])[C@@H](COC(=O)C(C)(C)CC(=O)OC[C@]34CC[C@@H](C(C)C)[C@@H]3[C@H]3CC[C@@H]5[C@@]6(C)CC[C@H](OC(=O)CC(C)(C)C(=O)O)C(C)(C)[C@@H]6CC[C@@]5(C)[C@]3(C)CC4)O2)c(=O)[nH]c1=O | 103 | 9000
56 | Cc1cn([C@H]2C[C@H](N=[N+]=[N-])[C@@H](COC(=O)CC(C)(C)C(=O)OC[C@]34CC[C@@H](C(C)C)[C@@H]3[C@H]3CC[C@@H]5[C@@]6(C)CC[C@H](OC(=O)CC(C)(C)C(=O)O)C(C)(C)[C@@H]6CC[C@@]5(C)[C@]3(C)CC4)O2)c(=O)[nH]c1=O | 138 | 7700
290 | Cc1cn([C@H]2C[C@H](N=[N+]=[N-])[C@@H](COC(=O)CC(C)(C)CC(=O)OC[C@]34CC[C@@H](C(C)C)[C@@H]3[C@H]3CC[C@@H]5[C@@]6(C)CC[C@H](OC(=O)CC(C)(C)C(=O)O)C(C)(C)[C@@H]6CC[C@@]5(C)[C@]3(C)CC4)O2)c(=O)[nH]c1=O | 31 | 9000
73 | Cc1cn([C@H]2C[C@H](N=[N+]=[N-])[C@@H](COC(=O)CC(C)(C)C(=O)OC[C@]34CC[C@@H](C(C)C)[C@@H]3[C@H]3CC[C@@H]5[C@@]6(C)CC[C@H](OC(=O)CCCC(=O)O)C(C)(C)[C@@H]6CC[C@@]5(C)[C@]3(C)CC4)O2)c(=O)[nH]c1=O | 110 | 8000
260 | Cc1cn([C@H]2C[C@H](N=[N+]=[N-])[C@@H](COC(=O)C(C)(C)CC(=O)OC[C@]34CC[C@@H](C(C)C)[C@@H]3[C@H]3CC[C@@H]5[C@@]6(C)CC[C@H](OC(=O)CCCC(=O)O)C(C)(C)[C@@H]6CC[C@@]5(C)[C@]3(C)CC4)O2)c(=O)[nH]c1=O | 28 | 7200
93 | Cc1cn([C@H]2C[C@H](N=[N+]=[N-])C(COC(=O)CCCC(=O)OC[C@]34CC[C@@H](C(C)C)[C@@H]3[C@H]3CC[C@@H]5[C@@]6(C)CC[C@H](OC(=O)CCCC(=O)O)C(C)(C)[C@@H]6CC[C@@]5(C)[C@]3(C)CC4)O2)c(=O)[nH]c1=O (some centres not stated) | 97 | 9000
1210 | Cc1cn([C@H]2C[C@H](N=[N+]=[N-])C(COC(=O)CC(C)(C)CC(=O)OC[C@]34CC[C@@H](C(C)C)[C@@H]3[C@H]3CC[C@@H]5[C@@]6(C)CC[C@H](OC(=O)CCCC(=O)O)C(C)(C)[C@@H]6CC[C@@]5(C)[C@]3(C)CC4)O2)c(=O)[nH]c1=O (some centres not stated) | 7 | 8500
360 | Cc1cn([C@H]2C[C@H](N=[N+]=[N-])C(COC(=O)CC(C)(C)CC(=O)OC[C@]34CC[C@@H](C(C)C)[C@@H]3[C@H]3CC[C@@H]5[C@@]6(C)CC[C@H](OC(=O)CC(C)(C)CC(=O)O)C(C)(C)[C@@H]6CC[C@@]5(C)[C@]3(C)CC4)O2)c(=O)[nH]c1=O (some centres not stated) | 27 | 9800
96 | C=C(C)[C@@H]1CC[C@]2(C(=O)O)CC[C@]3(C)[C@H](CC[C@@H]4[C@@]5(C)CC[C@H](OC(=O)CC(C)(C)C(=O)O)C(C)(C)[C@@H]5CC[C@]43C)[C@@H]12 [BEVIRIMAT] | > 52 | > 5000
– | Cc1cn([C@H]2C[C@H](N=[N+]=[N-])[C@@H](CO)O2)c(=O)[nH]c1=O [ZIDOVUDINE] | – | > 37400

Compound | EC50 [1] [nM] | selectivity ratio [2] | IC50 (MT4) [nM]
C=C(C)[C@@H]1CC[C@]2(COC(=O)CCC(=O)O)CC[C@]3(C)[C@H](CC[C@@H]4[C@@]5(C)CC[C@H](OC(=O)CC(C)(C)C(=O)O)C(C)(C)[C@@H]5CC[C@]43C)[C@@H]12 | 180 | 63 | 11300
C=C(C)[C@@H]1CC[C@]2(COC(=O)CCCC(=O)O)CC[C@]3(C)[C@H](CC[C@@H]4[C@@]5(C)CC[C@H](OC(=O)CC(C)(C)C(=O)O)C(C)(C)[C@@H]5CC[C@]43C)[C@@H]12 | 310 | > 47 | > 46600
